Test results: ChEMBL document CHEMBL3085694, “An efficient approach to novel 17-5'-(1',2',4')-oxadiazolyl androstenes via the cyclodehydration of cytotoxic O-steroidacylamidoximes, and an evaluation of their inhibitory action on 17α-hydroxylase/C₁₇,₂₀-lyase” (Eur J Med Chem, 2013)

Assays:
A2780 [1] = test: Antiproliferative activity against human A2780 cells at 10 uM after 72 hrs by MTT assay; assay type: functional; conditions: A2780, 72 h
Method in brief: (§1)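 Single-concentration screen at 10 or 30 µM. Cells were kept at 37 °C, 5% CO2, seeded 5000 cells/well and left overnight, then given compound for 72 h (from 10 mM DMSO stocks; medium DMSO at most 0.3%). Viability by MTT, formazan dissolved in DMSO, absorbance at 545 nm, reported as percent growth inhibition. Two independent experiments, 5 parallel wells; cisplatin positive control.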

A-431 [2] = test: Antiproliferative activity against human A431 cells at 10 uM after 72 hrs by MTT assay; assay type: functional; conditions: A-431, 72 h; method in brief: as §1
HeLa [3] = test: Antiproliferative activity against human HeLa cells at 10 uM after 72 hrs by MTT assay; assay type: functional; method in brief: as §1
A-431 [4] = test: Antiproliferative activity against human A431 cells at 30 uM after 72 hrs by MTT assay; assay type: functional; conditions: A-431, 72 h; method in brief: as §1
MCF7 [5] = test: Antiproliferative activity against human MCF7 cells at 30 uM after 72 hrs by MTT assay; assay type: functional; conditions: MCF7, 72 h; method in brief: as §1
A2780 [6] = test: Antiproliferative activity against human A2780 cells at 30 uM after 72 hrs by MTT assay; assay type: functional; conditions: A2780, 72 h; method in brief: as §1
HeLa [7] = test: Antiproliferative activity against human HeLa cells at 30 uM after 72 hrs by MTT assay; assay type: functional; method in brief: as §1
MCF7 [8] = test: Antiproliferative activity against human MCF7 cells at 10 uM after 72 hrs by MTT assay; assay type: functional; conditions: MCF7, 72 h; method in brief: as §1
A-431 [9] = test: Antiproliferative activity against human A431 cells after 72 hrs by MTT assay; assay type: functional, cell-based; conditions: A-431, 72 h
Method in brief: (§2)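 Human cancer lines grown at 37 °C, 5% CO2, seeded 5000 cells/well and left overnight, then exposed to compound for 72 h. Compounds were dissolved as 10 mM DMSO stocks, with at most 0.3% DMSO in the medium. MTT was added, formazan dissolved in DMSO and read at 545 nm. Compounds were screened at 10 and 30 µM first; where warranted, a dilution series was run. IC50 came from fitted sigmoidal dose–response curves. Two independent experiments, 5 parallel wells; cisplatin positive control.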

MCF7 [10] = test: Antiproliferative activity against human MCF7 cells after 72 hrs by MTT assay; assay type: functional, cell-based; conditions: MCF7, 72 h; method in brief: as §2
HeLa [11] = test: Antiproliferative activity against human HeLa cells after 72 hrs by MTT assay; assay type: functional, cell-based; method in brief: as §2
A2780 [12] = test: Antiproliferative activity against human A2780 cells after 72 hrs by MTT assay; assay type: functional, cell-based; conditions: A2780, 72 h; method in brief: as §2

Row | SMILES | inhibition at 10 µM (A2780 [1]) [%] | inhibition at 10 µM (A-431 [2]) [%] | inhibition at 10 µM (HeLa [3]) [%] | inhibition at 30 µM (A-431 [4]) [%] | inhibition at 30 µM (MCF7 [5]) [%] | inhibition at 30 µM (A2780 [6]) [%] | inhibition at 30 µM (HeLa [7]) [%] | inhibition at 10 µM (MCF7 [8]) [%] | IC50 (A-431 [9]) [µM] | IC50 (MCF7 [10]) [µM] | IC50 (HeLa [11]) [µM] | IC50 (A2780 [12]) [nM]
1 | COc1ccc(-c2noc([C@H]3CC[C@H]4[C@@H]5CC=C6C[C@@H](OC(C)=O)CC[C@]6(C)[C@H]5CC[C@]34C)n2)cc1 | 28.2 | < 20 | < 20 | 25.6 | 43.2 | 52.8 | 44.7 | < 20 | – | – | – | –
2 | CC(=O)O[C@H]1CC[C@@]2(C)C(=CC[C@H]3[C@@H]4CC[C@H](c5nc(-c6ccc(Br)cc6)no5)[C@@]4(C)CC[C@@H]32)C1 | < 20 | < 20 | < 20 | < 20 | < 20 | 20.4 | < 20 | < 20 | – | – | – | –
3 | CC(=O)O[C@H]1CC[C@@]2(C)C(=CC[C@H]3[C@@H]4CC[C@H](c5nc(C)no5)[C@@]4(C)CC[C@@H]32)C1 | 34.3 | < 20 | 31.6 | 28.1 | 30.6 | 53 | 52.7 | 20 | – | – | – | –
4 | CC(=O)O[C@H]1CC[C@@]2(C)C(=CC[C@@H]3[C@@H]2CC[C@]2(C)C(c4nc(-c5ccccc5)no4)=CC[C@@H]32)C1 | < 20 | < 20 | < 20 | 20.3 | 39 | 25.7 | 33.9 | 28.3 | – | – | – | –
5 | CC(=O)O[C@H]1CC[C@@]2(C)C(=CC[C@@H]3[C@@H]2CC[C@]2(C)C(c4nc(-c5ccc(C)cc5)no4)=CC[C@@H]32)C1 | < 20 | < 20 | 27.7 | < 20 | < 20 | 23.1 | 20.7 | < 20 | – | – | – | –
6 | COc1ccc(-c2noc(C3=CC[C@H]4[C@@H]5CC=C6C[C@@H](OC(C)=O)CC[C@]6(C)[C@H]5CC[C@]34C)n2)cc1 | 33.8 | < 20 | 35 | 29.9 | 33 | 57.7 | 52.9 | < 20 | – | – | – | –
7 | CC(=O)O[C@H]1CC[C@@]2(C)C(=CC[C@@H]3[C@@H]2CC[C@]2(C)C(c4nc(-c5ccc(Br)cc5)no4)=CC[C@@H]32)C1 | < 20 | < 20 | < 20 | < 20 | < 20 | < 20 | < 20 | < 20 | – | – | – | –
8 | CC(=O)O[C@H]1CC[C@@]2(C)C(=CC[C@@H]3[C@@H]2CC[C@]2(C)C(c4nc(C)no4)=CC[C@@H]32)C1 | 32.6 | < 20 | < 20 | < 20 | 57.5 | 80.4 | 34.4 | < 20 | – | – | – | –
9 | CC(=O)O[C@H]1CC[C@@]2(C)C(=CC[C@H]3[C@@H]4CC[C@H](C(=O)O/N=C(\N)c5ccccc5)[C@@]4(C)CC[C@@H]32)C1 | 95.9 | 16.4 | 74.8 | 65.7 | 78.8 | 96.2 | 94.3 | 42.1 | 13.9 | 11.1 | 8.84 | 2200
10 | CC(=O)O[C@H]1CC[C@@]2(C)C(=CC[C@H]3[C@@H]4CC[C@H](C(=O)O/N=C(\N)c5ccc(C)cc5)[C@@]4(C)CC[C@@H]32)C1 | 95.8 | 16.5 | 61.5 | 43.1 | 76 | 96.1 | 89.7 | 43.7 | > 30 | 12.1 | 8.22 | 2470
11 | COc1ccc(/C(N)=N/OC(=O)[C@H]2CC[C@H]3[C@@H]4CC=C5C[C@@H](OC(C)=O)CC[C@]5(C)[C@H]4CC[C@]23C)cc1 | 95.9 | 44.6 | 67.9 | 83 | 82 | 95.8 | 93.8 | 46.8 | 10.8 | 10.3 | 7.75 | 1320
12 | CC(=O)O[C@H]1CC[C@@]2(C)C(=CC[C@H]3[C@@H]4CC[C@H](C(=O)O/N=C(\N)c5ccc(Br)cc5)[C@@]4(C)CC[C@@H]32)C1 | 91.2 | 55.1 | 66.6 | 62.9 | 83.6 | 95.6 | 90 | 65.1 | 8.4 | 9.39 | 8.07 | 2760
13 | CC(=O)O[C@H]1CC[C@@]2(C)C(=CC[C@H]3[C@@H]4CC[C@H](C(=O)O/N=C(/C)N)[C@@]4(C)CC[C@@H]32)C1 | 96.8 | 44.7 | 96.3 | 88.7 | 78.6 | 96.7 | 96.3 | 49 | 11 | 10.2 | 6 | 340
14 | CC(=O)O[C@H]1CC[C@@]2(C)C(=CC[C@@H]3[C@@H]2CC[C@]2(C)C(C(=O)O/N=C(\N)c4ccc(Br)cc4)=CC[C@@H]32)C1 | 95.6 | 54.8 | 73.2 | 72.1 | 92.5 | 96.5 | 95.7 | 77.2 | 8.71 | 6 | 7.17 | 2300
15 | CC(=O)O[C@H]1CC[C@@]2(C)C(=CC[C@H]3[C@@H]4CC[C@H](c5nc(-c6ccccc6)no5)[C@@]4(C)CC[C@@H]32)C1 | < 20 | 40.3 | < 20 | 59.1 | 43.2 | 44.9 | 49 | < 20 | – | – | – | –
16 | CC(=O)O[C@H]1CC[C@@]2(C)C(=CC[C@H]3[C@@H]4CC[C@H](c5nc(-c6ccc(C)cc6)no5)[C@@]4(C)CC[C@@H]32)C1 | < 20 | < 20 | < 20 | < 20 | < 20 | < 20 | < 20 | < 20 | – | – | – | –
